Source: PubChem BioAssay
Most compounds without a hit are left out; they make up all but 2.2% or so of the library.
eIF4H inh = inhibitors of RNA binding by human eIF4H | eIF4H fluorescence polarization binding assay | inhibition, % at 35 µM | 0.94% of 290,000 active;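 also: calls also rest on retests at 20 µM and on dose response follow-up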
MLLE-PAM2 inh = blocks PAM2 peptide binding to the PABP1 MLLE domain | GST-MLLE / FITC-PAM2 fluorescence polarization | 0.36% of 360,000 active | inhibition, % at 20 µM | P11940; in the data active = inhibition above about 35%, passing the limit was not always enough;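 also: plate controls were DMSO wells with GST-MLLE for no effect and wells lacking GST-MLLE protein for full effect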
Target sequence (P11940 whole entry, looked up, the tested form may be a part): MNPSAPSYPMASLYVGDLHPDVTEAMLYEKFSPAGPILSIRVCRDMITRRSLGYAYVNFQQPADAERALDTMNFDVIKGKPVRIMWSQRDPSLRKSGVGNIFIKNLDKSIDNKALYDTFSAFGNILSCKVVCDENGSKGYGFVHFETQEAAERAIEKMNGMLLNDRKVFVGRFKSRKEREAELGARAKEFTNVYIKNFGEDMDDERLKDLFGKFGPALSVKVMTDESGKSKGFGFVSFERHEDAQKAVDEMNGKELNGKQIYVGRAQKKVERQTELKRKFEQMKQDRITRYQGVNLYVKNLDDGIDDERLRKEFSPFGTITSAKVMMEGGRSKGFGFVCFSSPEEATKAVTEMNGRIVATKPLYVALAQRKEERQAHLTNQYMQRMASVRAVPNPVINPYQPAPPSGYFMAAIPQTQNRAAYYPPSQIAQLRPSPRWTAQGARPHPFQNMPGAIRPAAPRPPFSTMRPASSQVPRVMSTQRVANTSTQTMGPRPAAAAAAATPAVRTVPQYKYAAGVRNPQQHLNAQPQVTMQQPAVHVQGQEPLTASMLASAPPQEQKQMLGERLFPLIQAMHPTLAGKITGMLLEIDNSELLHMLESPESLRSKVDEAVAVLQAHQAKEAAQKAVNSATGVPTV
PABP polyA inh = PABP-poly(A) binding inhibition | 1% of 290,000 active | P11940 | calls only at 35 µM | PABP-poly(A) RNA binding, fluorescence polarization;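 also: calls also rest on retests at 20 µM and on dose response follow-up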
IMP-1 inh-1 = inhibitors of Pseudomonas aeruginosa IMP-1 metallo-beta-lactamase; purified IMP-1, nitrocefin hydrolysis, epi-absorbance fluorescence; inhibition, % at 5.6 µM; 0.45% of 290,000 active;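 active = inhibition above the mean plus 3 SD of all compounds in the same screening run, cut at about 4.5% in these data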;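 also: 0% = IMP-1 with DMSO and 100% = DMSO wells lacking enzyme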
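Material – recombinant IMP-1 enzyme, purified · Amount – IMP-1 0.2 nM before substrate addition · Medium – HEPES buffer pH 7.1 with ZnSO4 and Brij 35 · Timing – 25 °C, 15 min preincubation, 25 min reaction · Measured by – plate fluorescence quenching by hydrolysis product, ex 480/em 530 nm · Read-out – percent enzyme inhibition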
VIM-2 inh = blocks Pseudomonas aeruginosa VIM-2 metallo-beta-lactamase; purified VIM-2, nitrocefin hydrolysis, epi-absorbance fluorescence; inhibition, % at 5.6 µM; 0.89% of 290,000 active;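 active = inhibition above the mean of all tested compounds plus 3 SD, cutoff set per screening run, cut at about 7.5% in these data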;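 also: red hydrolysis product quenches plate fluorescence so inhibitors raise well fluorescence; 0% = enzyme with DMSO and 100% = DMSO without enzyme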
IMP-1 inh-2 = selectivity counter-screen for VIM-2 inhibitors: IMP-1 metallo-beta-lactamase inhibitors; shares compounds with VIM-2 inh; purified IMP-1, nitrocefin hydrolysis, epi-absorbance fluorescence; inhibition, % at 5.6 µM; 1,300 tested, under 10 active;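 also: 0% = enzyme with vehicle and 100% = vehicle without enzyme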
VIM-2 FRET ctr = inhibits VIM-2 in FRET assay to exclude epi-absorbance artifacts. shares compounds with VIM-2 inh. purified VIM-2, CCF2 FRET substrate hydrolysis. inhibition, % at 5.6 µM. 23% of 1,300 active. AID 1857;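 active = inhibition above the mean of all tested compounds plus 3 SD, cut at about 19% in these data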;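 also: 0% = VIM-2 plus DMSO and 100% = no enzyme wells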
TEM-1 inh = blocks E. coli TEM-1 beta-lactamase in VIM-2 selectivity screen. inhibition, % at 5.6 µM. Purified TEM-1, nitrocefin hydrolysis, epi-absorbance fluorescence. shares compounds with VIM-2 inh. 3% of 1,300 active;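 active = inhibition above that campaign's mean inhibition plus 3 SD, cut at about 0.46% in these data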;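 also: 0% = TEM-1 with DMSO and 100% = TEM-1 with 100 µM potassium clavulanate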
VIM-2 confirm 2 = confirmation of P. aeruginosa VIM-2 metallo-beta-lactamase inhibitors; shares compounds with VIM-2 inh; purified VIM-2, nitrocefin hydrolysis, epi-absorbance; inhibition, % at 5.6 µM; 96% of 1,300 active;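 active = inhibition of the VIM-2 beta-lactamase enzyme above about 11% from the earlier first-round screen, limit read from the data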;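 also: 0% = VIM-2 with DMSO and 100% = buffer wells without enzyme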
An asterisk follows results filed as active; i = inactive; nt = not tested or not shown; + = active, no number. Unless noted, no rule for the calls is given here.

SMILES	eIF4H inh	MLLE-PAM2 inh	PABP polyA inh	IMP-1 inh-1	VIM-2 inh	IMP-1 inh-2	VIM-2 FRET ctr	TEM-1 inh	VIM-2 confirm 2
CC(C)CCn1c(=O)c2sccc2n2c(CCCC(=O)N3CCC(N4CCCCC4)CC3)nnc12	4	5	i	-3	13*	-2	2	-2	17*
CCOC(=O)C1CCN(c2cc3c(cc2NC(=O)c2ccccc2Cl)n(C)c(=O)n3C)CC1	-10	-16	i	-1	-2	nt	nt	nt	nt
CCCN1CCN(C(=O)Cn2nc(C)n3c(cc4sccc43)c2=O)CC1	1	2	i	-2	18*	-3	1	-6	23*
O=C(CSc1ncn[nH]1)N1N=C(c2ccc(Cl)cc2)CC1c1ccco1 (stereo not drawn)	-9	18	i	0	13*	-3	30*	-6	17*
CCOc1ccc(C(=O)c2ccccc2C(=O)O)cc1OCC	22	5	i	-1	0	nt	nt	nt	nt
CCCN1CCN(CCCNC(=O)c2ccc3c(c2)NC(=O)c2ccccc2S3)CC1	3	12	i	-2	0	nt	nt	nt	nt
Cc1cc(=O)n2c3ccccc3n(CC(O)CN3CCN(Cc4ccccc4)CC3)c2c1C#N (stereo not drawn)	-4	-12	i	-3	14*	-3	2	-13	33*
COc1cccc(NS(=O)(=O)c2ccc3[nH]cc(C(=O)N(C)Cc4ccco4)c(=O)c3c2)c1	16	-15	i	-3	-3	nt	nt	nt	nt
COc1ccc(Nc2c3c(nc4ccccc24)CCC3)c(OC)c1	6	-8	i	0	19*	-5	-3	-8	22*
CCCc1cc(=O)oc2cc(C)cc(OCC(=O)N3CCC(C(=O)O)CC3)c12	1	-3	i	-4	-2	nt	nt	nt	nt
CC(/C=N/n1c(-c2n[nH]c3c2CCC3)n[nH]c1=S)=C\c1ccco1	51	-21	i	-1	-1	nt	nt	nt	nt
CC1CCN(C(=O)CSc2nnc3ccc(-c4cccnc4)nn23)CC1	nt	8	nt	nt	nt	nt	nt	nt	nt
COc1cnc(-c2ccccn2)nc1N(C)c1ccccc1	0	2	i	-5	37*	-4	-35	-3	47*
C[C@@H]1CCC2[C@](C)(CO)[C@@H](O)CC[C@]2(C)[C@@]12CC[C@@](CO)(CC(=O)O)O2 (stereo partly drawn)	-11	53*	i	-1	-2	nt	nt	nt	nt
CNc1cc(C)c(C#N)c2nc3ccccc3n12	4	-10	i	-5	24*	-3	2	-7	35*
COc1ccc(CCn2c(SCCN3CCCCC3)nc3ccccc3c2=O)cc1OC	-10	-13	i	-3	75*	-2	0	-5	84*
O=C(COc1ccc2c3c(c(=O)oc2c1)CCCC3)NCc1ccncc1	-5	15	i	-1	35*	-1	2	3.2*	47*
O=[N+]([O-])c1ccc(N/N=C/c2cccc(O)c2O)c(S(=O)(=O)N2CCOCC2)c1	8	-9	i	-2	-4	nt	nt	nt	nt
Cc1oc(/N=C/c2ccc(Cl)cc2Cl)c(C#N)c1C	18	-3	i	-4	-3	nt	nt	nt	nt
Cc1cc(C)c2c(N)c3ccccc3nc2n1	27	-16	i	-3	16*	-3	-7	-6	33*
CCOc1ccc(CC(=O)Nc2ccc(S(=O)(=O)N3CCCC3)cc2)cc1	-2	4	i	-1	-2	nt	nt	nt	nt
COc1ccc(C)cc1/C=C/C(=O)N1CCN(S(=O)(=O)c2cccs2)CC1	nt	-65	nt	nt	nt	nt	nt	nt	nt
Cc1cccc(C)c1NC(=O)CS(=O)CC(=O)Nc1ccc(N2CCOCC2)cc1 (stereo not drawn)	0	9	i	-1	0	nt	nt	nt	nt
CCSc1nncn1/N=C/c1ccc(OC)c(OC)c1	17	2	i	-2	24*	-3	0	-6	41*
Cc1ccc(C(=O)NCC(=O)N2CCN(c3ccccc3O)CC2)s1	nt	-9	nt	nt	nt	nt	nt	nt	nt
CN1CCN(Cc2cc(=O)oc3cc4c(cc23)CCC4)CC1	-6	-2	i	-3	18*	-4	1	-6	30*
CCCn1c(=N)c(S(=O)(=O)c2ccc(F)cc2)cc2c(=O)n3cccc(C)c3nc21	0	1	i	-1	13*	-1	-4	2.9*	27*
